According to publication PMC6087491 (Bioorganic & medicinal chemistry, 2018):
Read-outs that look alike come from different tables or passages of the source.

Experiments:
CAR cell line = experiment: MTT antiproliferative assay against cisplatin-resistant oral squamous; assay type: cell-based, human
Method in brief: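 Cells are a CAL27-derived line selected through 10 cycles of 10–80 μM cisplatin and maintained in DMEM/10% FBS with penicillin, streptomycin, 2 mM L-glutamine and 80 μM cisplatin. They were seeded at 2×10^4 cells/well and exposed to 0–100 μM test compound (0.5% DMSO vehicle) for 48 or 72 h. MTT (500 μg/ml) was added for 4 h at 37 °C, formazan was dissolved in DMSO, and A570 was read. Viability is expressed as % of control.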

CAR xenograft = experiment: In vivo antitumor activity in CAR xenograft nude mouse model; design: species or system BALB/c nude mice
Method in brief: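 Male 4-week-old BALB/c nude mice; CAR cells (cisplatin-resistant CAL27, cultured with 80 μM cisplatin), 1×10^7/mouse in medium:Matrigel 1:1, injected s.c. into flank. At ~50 mm3 (day 22), randomised into four groups; test compound oral 25, 50 or 100 mg/kg once daily ×30 in 1,2-propanediol; controls vehicle only. Caliper tumor size ([…]); tumors excised, weighed day 31.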

[1] = Preliminary pharmacokinetic study of compound 12 in rats; conditions: single oral 100 mg/kg, PO-1 and PO-2 formulations, 0.5-24 h
[2] = Toxicity monitoring and blood biochemical analysis in CAR xenograft nude mice; assay type: in vivo, BALB/c nude mice
[3] = read-out: IC50 (concentration for 50% antiproliferative effect), CAR cells, 48 h
[4] = read-out: IC50 (concentration for 50% antiproliferative effect), CAR cells, 72 h

| Compound | IC50 (CAR cell line; [3]) [µM] | IC50 (CAR cell line; [4]) [µM] | also measured |
| --- | --- | --- | --- |
| 4-[(E)-2-(3,5-dimethoxyphenyl)ethenyl]phenol [Pterostilbene, reference compound] | 100 ± 4.78 | 98.3 ± 5.21 | – |
| N.N.[Cl][Pt][Cl] [Cisplatin, reference compound] | > 100 | > 100 | – |
| COc1cc(/C=C/c2ccc(OC(=O)C(C)(CO)CO)cc2)cc(OC)c1 [Compound 12, 4-(3,5-Dimethoxystyryl)phenyl-3-hydroxy-2-(hydroxymethyl)-2-methylpropanoate] | – | – | inhibitory effects on CAR tumor size and weight (CAR xenograft; 25, 50 and 100 mg/kg PO once daily for 30 days): dose- and time-dependent inhibitory effects; antitumor activity (CAR xenograft; lowest oral dose 25 mg/kg/day): Obvious antitumor activity; blood concentration of compound 12 [1]: not detected; changes in body weight, food consumption and behavior vs untreated control ([2]; 25, 50 and 100 mg/kg PO QD×30): no obvious changes; blood analysis, 12-fed groups vs control group ([2]; total protein, albumin, creatinine, BUN, uric acid, glucose, 25-100 mg/kg QD×30): no significant difference |
| (E)-4-(3,5-Dihydroxystyryl)phenyl 3-hydroxy-2-(hydroxymethyl)-2-methylpropanoate [Compound 20] | 52 ± 2.6 | 50.3 ± 1.98 | – |
| (E)-4-(3-Acetoxy-5-((3-hydroxy-2-(hydroxymethyl)-2-methylpropanoyl)oxy) styryl)phenyl 3-hydroxy-2-(hydroxymethyl)-2-methylpropanoate [Compound 27] | 122 ± 2.69 | 119 ± 2.19 | – |
| (E)-4-(3-Acetoxy-5-methoxystyryl)phenyl 3-hydroxy-2-(hydroxymethyl)-2-methylpropanoate [Compound 18] | 169 ± 3.19 | 133 ± 2.45 | – |
| (E)-4-(3-Hydroxy-5-((3-hydroxy-2-(hydroxymethyl)-2-methylpropanoyl)oxy) styryl)phenyl 3-hydroxy-2-(hydroxymethyl)-2-methylpropanoate [Compound 25] | 105 ± 1.98 | 113 ± 2.77 | – |
| (E)-5-(4-((3-Hydroxy-2-(hydroxymethyl)-2-methylpropanoyl)oxy)styryl)-1,3-phenylene diacetate [Compound 22] | 103 ± 4.58 | 116 ± 3.96 | – |
| (E)-5-(4-((3-Hydroxy-2-(hydroxymethyl)-2-methylpropanoyl)oxy)styryl)-1,3-phenylene diacetate [Compound 23] | 54.9 ± 2.59 | 114 ± 3.25 | – |
| (E)-5-(4-Hydroxystyryl)-1,3-phenylene bis(3-hydroxy-2-(hydroxymethyl)-2-methylpropanoate) [Compound 24] | 90.4 ± 3.65 | 76.9 ± 3.22 | – |
